GSK3beta inhib: inhibitors of human GSK3beta kinase; GST-GSK3beta kinase, ADP-Glo luminescence, 60 min; active compounds read low; activity score (negative = inhibition), % at 10 µM; P49841; AID 2097; 0.038% of 300,000 active;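 active = more than half of replicate wells score below -50%, meaning over 50% inhibition versus plate controls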
Target sequence (P49841 whole entry, looked up): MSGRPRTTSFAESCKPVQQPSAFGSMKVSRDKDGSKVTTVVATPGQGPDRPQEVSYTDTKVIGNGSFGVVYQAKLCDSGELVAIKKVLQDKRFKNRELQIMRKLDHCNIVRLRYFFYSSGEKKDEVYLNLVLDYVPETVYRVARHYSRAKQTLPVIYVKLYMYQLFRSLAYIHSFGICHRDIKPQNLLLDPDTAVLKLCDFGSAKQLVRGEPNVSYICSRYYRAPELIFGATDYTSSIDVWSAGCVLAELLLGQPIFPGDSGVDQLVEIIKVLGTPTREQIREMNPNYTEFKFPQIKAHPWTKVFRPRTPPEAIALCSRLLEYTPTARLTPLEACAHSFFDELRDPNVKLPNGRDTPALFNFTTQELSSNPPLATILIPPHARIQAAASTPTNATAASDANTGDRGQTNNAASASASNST
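Assay system: GST-tagged human GSK3beta kinase, cell-free; Input: 1.6 ng GSK3beta; Medium: Tris/MgCl2 kinase buffer; Timing: 60 min enzyme reaction, room temperature; Signal: ADP-Glo luminescence quantifying ADP generated by kinase; Evaluation: score relative to plate controls; Benchmarks: DMSO neutral wells and GW8510 at 20 µM as positive.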
GSK3 alpha inh: inhibitors of human GSK-3 alpha kinase | ADP-Glo luminescence, 60 min | 0.1% of 320,000 active | AID 2650 | P49840 | inhibition, % at 10 µM;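 active = more than half of replicates show inhibition above 20%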;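 also: GST-tagged GSK-3 alpha with peptide substrate and 25 µM ATP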
Dyrk1A ADPGlo: blocks rat Dyrk1A kinase activity | inhibition, % at 12.5 µM | ADP-Glo luminescence, NFATc1 peptide | 0.43% of 310,000 active; in the data active = inhibition above about 50%
CDK5 inh: inhibitors of human CDK5/p35 kinase | Recombinant CDK5/p35, ADP-Glo luminescence, 60 min | inhibition, % at 10 µM | 0.01% of 330,000 active | AID 488839;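 active = highest replicate inhibition of at least 50% and at least 75% of replicates reaching 50%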
STK33 inh: human STK33 kinase inhibition; 0.073% of 320,000 active; inhibition, % at 10 µM; Q9BYT3; AID 2661; purified STK33, MBP phosphorylation, ADP-Glo luminescence;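 active = inhibition at or above 25%, using the most active replicate where run in duplicate; inactive = inhibition below 25%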
ADP-Glo artifact: interferes with ADP-Glo luciferase readout without Dyrk1A; shares compounds with Dyrk1A ADPGlo; ADP-Glo luciferase artifact assay, no Dyrk1A, luminescence; AC50, µM (top dose mostly 12 µM); 1,300 tested, under 10 active; AID 588348;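 active = fitted half-maximal dose AC50 no more than ten times the top valid tested dose, with luminescence dropping as dose rises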
Numbers stand for hits; 0 = inactive; - = no result shown. The sample as a whole holds a higher share of hits than the screen did.

SMILES	GSK3beta inhib	GSK3 alpha inh	Dyrk1A ADPGlo	CDK5 inh	STK33 inh	ADP-Glo artifact
Cc1cc(C(=O)NCc2ccc(C(=O)O)o2)c(C)o1	0	0	0	0	0	-
Cc1cc(C)c(C#N)c(SCC(=O)N(CCC#N)c2ccc3c(c2)OCCO3)n1	-	-	0	0	-	-
COc1ccc(/C=C2\SC(N)=NC2=O)cc1	0	0	82.9	0	0	0
Cc1[nH]nc2c1C(c1cccs1)C1=C(CC(C)(C)CC1=O)N2 (stereo not drawn)	-82	99	-	0	0	-
O=c1c(O)c(-c2ccc(O)c(O)c2)oc2cc(O)cc(O)c12	0	57	0	0	38	-
Nc1nc(Nc2ccccc2)nc2ccccc12	0	0	56.4	0	0	0
CCn1cnc2scc(-c3ccc(OC)cc3)c2c1=O	0	0	0	0	0	-
CCN1CCN(Cc2ccc(NC(=O)c3ccc(C)c(NC(=O)c4csc(-c5ccncc5)n4)c3)cc2C(F)(F)F)CC1	0	0	68.2	0	0	0
CC(=O)[C@@H]1[C@@H](C)N(Cc2ccccc2)C(=O)N[C@H]1c1ccccc1	0	0	0	0	0	-
CC(=O)Nc1ccc(S(=O)(=O)N(C)CC(=O)NCCOc2ccccc2)cc1	-	0	0	0	0	-
COc1ccc(Cl)cc1NC(=O)COc1cccc(-n2cnnn2)c1	0	0	0	0	0	-
Cc1nnc2c3ccccc3c(-c3ccc(O)cc3)nn12	0	-	0	0	0	-
O=C(COC(=O)CCc1ccc(S(=O)(=O)N2CCOCC2)cc1)Nc1ccc(Cl)cn1	0	0	0	0	0	-
CCOC(=O)C1=C(C)NC2=C(C(=O)CCC2)C1c1cccs1 (stereo not drawn)	0	0	0	0	0	-
Cc1ccc(N2CN=c3s/c(=C\c4ccccn4)c(=O)n3C2)cc1	0	0	52.0	0	0	0
O=C(O)C1OC(Oc2c(-c3ccc(O)c(O)c3)oc3cc(O)cc(O)c3c2=O)C(O)C(O)C1O (stereo not drawn)	0	0	-	-	0	-
O=c1c2c([nH]c3ccc(Br)cc13)CCCC2	0	0	0	0	0	-
CCCCn1c(SCC(=O)Nc2cc(C)on2)nnc1-c1ccncc1	0	0	0	0	0	-
CN1/C(=N\O)c2cccc3cccc1c23	0	-	66.3	0	0	0
O=C1NC(=S)SC1=Cc1cc(Br)ccc1O	-	-	83.7	0	-	0
CC[C@@H](C)[C@H](CNC)NC[C@@H](Cc1cccc2ccccc12)NCCc1cccc(C(F)(F)F)c1	0	0	54.5	0	0	0
COC(=O)C1=C(C(=O)OC)C(c2cc(Br)ccc2O)c2sc(=O)[nH]c2S1 (stereo not drawn)	-	0	63.3	0	0	0
CC1CCC2(CC1)NC(=O)N(CC(=O)Nc1sc3c(c1C(N)=O)CCC3)C2=O (stereo not drawn)	0	78	0	0	0	-
CCOc1ccc(/C=C2\SC(N3CCc4ccccc4C3)=NC2=O)cc1	0	0	0	0	0	-
O=C1NC(=S)SC1=Cc1ccc(F)cc1	-	-	83.5	0	-	0
SMILES	GSK3beta inhib	GSK3 alpha inh	Dyrk1A ADPGlo	CDK5 inh	STK33 inh	ADP-Glo artifact
C#CCOCCOCCOCCNc1nc(N2CCN(C(=O)CCCCCCCCCCNC(=O)[C@H]([C@@H](C)CC)n3cc(CCCCCN)nn3)CC2)nc(N2CCN(C(=O)CCCCCCCCCCNC(=O)[C@H](CO)n3cc(CCCCCN)nn3)CC2)n1	-	0	55	0	0	-
Cc1[nH]cnc1C(=O)N/N=C/c1c(Cl)cccc1Cl	0	0	0	0	27	-
CCCc1nnc(NC(=O)CCC(=O)N2CCN(C3CCCC3)CC2)s1	0	0	-	-	0	-
Oc1ccc(Nc2nc(-c3ccccc3)nc3ccccc23)cc1	0	0	85.5	0	0	0
COc1c2c(cc3oc(=O)ccc13)OC(C)(C)C=C2	0	0	0	0	0	-
O=C(O)c1[nH]c2ccc(Br)cc2c1CCN1C(=O)c2cccc([N+](=O)[O-])c2C1=O	0	0	51.4	0	0	0
Cc1ccc(C)c(CN2CCCN(C(=O)Cn3ncc4c3-c3ccccc3OC4)C2)c1	0	-	0	0	0	-
CN1CCCC1CCNc1ccc2oc3ccccc3c(=O)c2c1 (stereo not drawn)	0	0	-	-	39	-
C=CCNC(=O)NC(=O)COn1nnc2ccc(S(=O)(=O)N(C)C)cc21	0	0	0	0	0	-
CC(C)(C)C1=Nn2c(nnc2-c2ccccc2F)SC1	0	0	51.7	0	0	0
CN1CCCC1CCNc1ccc2c(=O)c3ccccc3oc2c1 (stereo not drawn)	0	0	0	0	0	-
COC(=O)c1sc2cnccc2c1N	0	0	57.9	0	0	0
